High-throughput results: PubChem, Johns Hopkins Ion Channel Center
Rows were chosen to be rich in hits. Some 2.3% of all compounds tested hit in one or more screens of this group.
TRPC4 inh – blocks the mouse TRPC4 cation channel | Q9QUQ5 | HEK293 TRPC4beta/mu-opioid, DAMGO-evoked Fluo4 calcium flux; hits give low values | B-score at 10 µM | 0.39% of 300,000 active | AID 2247;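 active = B-score over 3 SD under the library average, no early fluorescence shift, positive overall ratio signal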
Target sequence (Q9QUQ5 whole entry, looked up): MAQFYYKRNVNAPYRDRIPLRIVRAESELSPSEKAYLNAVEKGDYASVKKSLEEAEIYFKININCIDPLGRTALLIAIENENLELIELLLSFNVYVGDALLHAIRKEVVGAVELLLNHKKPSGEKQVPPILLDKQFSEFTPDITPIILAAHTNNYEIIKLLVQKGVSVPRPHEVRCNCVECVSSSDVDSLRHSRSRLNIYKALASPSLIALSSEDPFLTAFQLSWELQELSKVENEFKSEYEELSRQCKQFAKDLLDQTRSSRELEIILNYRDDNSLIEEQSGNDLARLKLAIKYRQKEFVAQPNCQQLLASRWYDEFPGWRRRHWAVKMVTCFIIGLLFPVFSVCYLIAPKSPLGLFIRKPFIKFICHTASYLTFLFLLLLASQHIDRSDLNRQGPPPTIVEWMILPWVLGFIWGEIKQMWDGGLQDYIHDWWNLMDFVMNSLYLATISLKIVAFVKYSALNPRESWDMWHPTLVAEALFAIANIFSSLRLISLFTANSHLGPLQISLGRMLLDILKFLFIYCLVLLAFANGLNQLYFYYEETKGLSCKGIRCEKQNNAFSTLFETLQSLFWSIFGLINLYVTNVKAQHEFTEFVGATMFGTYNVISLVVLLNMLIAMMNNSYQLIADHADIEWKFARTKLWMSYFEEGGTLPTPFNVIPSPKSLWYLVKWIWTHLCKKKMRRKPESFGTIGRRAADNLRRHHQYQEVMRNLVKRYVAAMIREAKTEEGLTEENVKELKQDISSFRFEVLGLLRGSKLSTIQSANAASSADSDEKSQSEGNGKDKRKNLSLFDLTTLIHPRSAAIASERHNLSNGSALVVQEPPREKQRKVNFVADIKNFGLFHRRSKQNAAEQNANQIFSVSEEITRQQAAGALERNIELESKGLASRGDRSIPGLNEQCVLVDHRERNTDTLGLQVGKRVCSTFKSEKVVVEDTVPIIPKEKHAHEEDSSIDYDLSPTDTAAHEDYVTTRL
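Material: HEK293 cells with stable TRPC4beta plus mu-opioid receptor expression; probe or stimulus: DAMGO in two steps, submaximal then maximal; technique: Fluo4 calcium fluorescence by kinetic imaging, 5 s 1 Hz baseline; measure: integrated fluorescence ratio relative to baseline, converted to per-well B score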
TRPC4 potent – TRPC4 (mouse) allosteric potentiation; 0.42% of 310,000 active; Q9QUQ5; HEK293 TRPC4beta/mu-opioid, DAMGO EC20, Fluo-4 Ca2+ flux; hits give high values; AID 2227; B-score at 10 µM;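 active = B-score of calcium response area above 5 SD of library B-scores, with initial fluorescence ratio within 5 SD of library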;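 also: B-score of integrated fluorescence ratio over time as area under calcium response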
TRPC6 act – activators of mouse TRPC6 channel; HEK293-TRPC6 membrane potential dye fluorescence; hits give high values; B-score at 10 µM; 0.13% of 310,000 active;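 active = B-score of the integrated fluorescence ratio above library mean plus 3 SD, and starting fluorescence ratio within library mean plus 5 SD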;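 also: higher score means more depolarization so channel activation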
TRPC4 act – TRPC4 (mouse) channel activation. HEK293 TRPC4beta/mu-opioid, Fluo4 calcium fluorescence; hits give high values. Q9QUQ5. B-score at 10 µM. 0.49% of 310,000 active;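 active = B-score above 5 SD of library B-scores, and initial fluorescence ratio not above library mean plus 5 SD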;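 also: positive B-score marks a calcium rise read as TRPC4 activation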
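Material: HEK293 stable line with TRPC4beta plus mu-opioid receptor; technique: Fluo4 calcium-sensitive dye fluorescence, kinetic, 1 Hz baseline; timing: Fluo4 dye loading 45 min at room temperature, 110 s recording; controls: assay buffer as low control, maximal DAMGO as high control; read-out: integrated baseline-normalised fluorescence ratio, converted to per-well B score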
TRPC6 inh – blocks the mouse TRPC6 cation channel; Q61143; 1.1% of 310,000 active; HEK293-TRPC6, membrane potential dye, ACh-evoked depolarization; hits give low values; B-score at 10 µM;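 active = B-score under library mean minus 3 SD, initial fluorescence not abnormally high, positive integrated signal ratio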;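 also: B-score derived from integrated fluorescence ratio over the kinetic read; more negative B-score means stronger inhibition of depolarization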
The depositor's hits bear a star; i = inactive.

SMILES | TRPC4 inh | TRPC4 potent | TRPC6 act | TRPC4 act | TRPC6 inh
COc1cc(OC)c2c(-c3ccccc3)cc(=O)oc2c1C(CCN1CCN(c2ccccc2)CC1)c1ccc(N(C)C)cc1 (stereo unspecified) | i | i | i | i | i
CC(=O)c1cccc(OCC(O)CNCCc2ccc(Cl)cc2)c1 (stereo unspecified) | i | 10* | i | i | i
Cc1nnnn1CC(=O)Nc1ccccc1[N+](=O)[O-] | i | i | i | i | i
CC(C)CCn1c(Sc2nc3ccccc3o2)nc2c1c(=O)[nH]c(=O)n2C | i | 17* | i | i | i
CC1CC(C)CN(CCCNC(=O)c2cn(C)c3ccc(S(=O)(=O)N4CCCC4)cc3c2=O)C1 (stereo unspecified) | i | i | i | 55* | i
CN1CCCCC1CCN1c2ccccc2Sc2ccc(S(C)=O)cc21 (stereo unspecified) | i | i | i | i | -7.48*
Cc1ccc(C)c(OCCC(=O)N2CCN(S(=O)(=O)c3cc(C)ccc3C)CC2)c1 | i | i | i | i | i
O=C(NCc1ccccc1)C1=C[C@@H](c2ccc(Br)cc2)C[C@@H](OCc2ccc(CO)cc2)O1 | i | i | i | i | i
CCOC(=O)C1(CC2CCCCO2)CCN(Cc2ccccc2-c2ccco2)CC1 (stereo unspecified) | i | i | i | 78* | i
COC(=O)C(Cc1ccc(O)cc1)NC(=O)C1CCN(S(=O)(=O)c2ccc(C)cc2)CC1 (stereo unspecified) | i | i | i | i | i
O=C(Cn1[nH]c(=O)c2ccccc2c1=O)OCC(=O)N1CCCc2ccccc21 | i | i | i | i | i
Cc1ccn2c(NC3CCCCC3)c(C(C)C)nc2c1 | -7* | i | i | i | i
CCCOc1ccc(-c2nc(SCc3ccccc3)[nH]c(=O)c2C#N)cc1OC | -7* | i | i | i | i
C=CCNC(=O)C(=O)NCC1CCCN1S(=O)(=O)c1cccs1 (stereo unspecified) | i | 86* | i | i | i
CCCCCn1c(=O)[nH]c2cc(C(=O)NCCN(CC)CC)ccc2c1=O | i | 14* | i | i | i
CCN(CC)CCSc1nc(O)c(-c2ccccc2)c(=O)n1-c1ccccc1 | i | i | i | i | i
CCOC(=O)c1c(C)n(C)c2ccc(O)c(CN3CCN(C)CC3)c12 | i | i | i | i | i
CC(=O)c1cn(S(=O)(=O)c2ccccc2)c2ccccc12 | i | i | i | i | i
CC(=O)Nc1ccc(NC(=O)C2CCN(C(=O)NC3CCCCC3)CC2)cc1 | i | i | i | i | i
COC(=O)C(CC(=O)c1ccc(Br)cc1)n1cccn1 (stereo unspecified) | i | i | i | i | i
O=C(c1c(O)c2ccccc2oc1=O)C1CCCCC1 | i | i | i | i | i
CSCC[C@H](NC(=O)N1CCn2c1nc1ccccc12)C(=O)NCc1ccco1 | i | i | i | i | i
CCCCN(C)CCNC(=O)c1c[nH]c2ccc(S(=O)(=O)N(CC)CC)cc2c1=O | i | 20* | i | i | i
CN(C)C(CNC(=O)c1ccc(C(F)(F)F)cc1)c1ccco1 (stereo unspecified) | -7* | i | i | 86* | i
COc1ccc(C(=O)NNC(=S)NC(=O)c2cccs2)cc1 | i | i | i | 85* | i
SMILES | TRPC4 inh | TRPC4 potent | TRPC6 act | TRPC4 act | TRPC6 inh
COc1ccc(C(=O)NNC(=S)NC(=O)c2cccnc2)cc1 | i | i | i | i | i
CN(C)CCCN(C(=O)c1ccc(S(=O)(=O)N(C)C2CCCCC2)cc1)c1nc2ccc(F)cc2s1 | i | i | i | 140* | i
CCCn1c(=N)c(C(=O)NCc2ccc3c(c2)OCO3)cc2c(=O)n3cccc(C)c3nc21 | i | i | i | i | i
O=c1[nH]cnc2sc3c(c12)CCN(Cc1ccccc1)C3 | i | i | i | i | i
COc1ccccc1C(=O)OC1CCCN(C)C1 (stereo unspecified) | i | 10* | i | i | i
O=C(NCc1ccccc1)C1=C[C@H](c2ccccc2)C[C@H](OCc2ccc(CO)cc2)O1 | i | i | i | 176* | i
COc1ccc2sc(N(CCCN(C)C)C(=O)c3ccc(S(=O)(=O)N4CCCc5ccccc54)cc3)nc2c1 | i | 18* | i | i | i
CCN1C(=O)c2cccc3c(S(=O)(=O)Nc4ccccc4OC)ccc1c23 | i | i | i | 76* | i
Cc1cc(=O)oc2cc(NC(=O)C(CCCN=C(N)N)NC(=O)OCc3ccccc3)ccc12 (stereo unspecified) | i | i | i | i | i
Cc1ccc(C(=O)N2CCN(S(=O)(=O)N3CCCCCC3)CC2)cc1 | i | i | i | i | i
CCCCCCCc1nc2sc3c(c2c(=O)n1N)CC(C)(C)OC3 | i | i | i | i | i
COc1cccc(OC)c1C(=O)Nc1ccc(C(=O)c2ccncc2)cc1 | i | i | i | i | i
NC(=O)c1nsc(C(=O)N(Cc2ccco2)C(C(=O)NCc2ccccc2)c2ccc(O)cc2)c1N (stereo unspecified) | -8* | i | i | i | i
OCCC1CN(Cc2ccc3nsnc3c2)CCN1CCc1ccccc1 (stereo unspecified) | i | i | i | 43* | i
COc1cccc(CC2(CO)CCCN(Cc3ccccc3-c3ccco3)C2)c1 (stereo unspecified) | -7* | i | i | 43* | i
C/C(=N\NC(=O)CNC(=O)c1ccccc1F)c1ccco1 | i | i | i | i | i
CCOC(=O)C1=C(C)N(CCCC(=O)O)C(=O)NC1c1cccs1 (stereo unspecified) | i | i | i | i | i
COC(=O)c1sc(NC(=S)NC(=O)c2ccccc2C)nc1C | i | i | i | 49* | i
CCOc1ccc(CN2CCN(c3cc(C)nc4c5c(C)cc(C)nc5nn34)CC2)cc1 | i | i | i | 50* | i
CCOc1ccc2[nH]c(C)c(CN3CCOCC3)c(=O)c2c1 | i | i | i | i | i
Cc1cc(C(=O)CS(=O)(=O)c2ccc(F)cc2)cc(C)c1O | i | i | i | i | i
CCc1ccc(NC(=O)NCc2cccnc2)cc1 | i | i | i | i | i
CCc1ccc(OC(C)C(=O)Nc2ccc(S(=O)(=O)Nc3nccs3)cc2)cc1 (stereo unspecified) | i | 12* | i | i | i
